Screening data as filed in PubChem.
Rows were chosen to be rich in hits. Some 1% of all compounds tested hit in one or more screens of this group.
NOD2-RIPK2 inh = inhibitors of human NOD2-RIPK2 interaction. inhibition, % at 4.98 µM. O43353. 0.38% of 360,000 active. CHO BLA complementation NOD2-RIPK2, CCF4 ratio. AID 624267; in the data active means inhibition above about 21%;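 further: 0% = vehicle only and 100% = reference blocker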
Hsp70 act = transcriptional activators of Hsp70 | 0.04% of 200,000 active | activation, % at 10 µM | AID 1203 | HeLa Hsp70 promoter luciferase reporter, luminescence; scaled: vehicle 0, proteasome-inhibitor control 100%;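 active means activation above the mean across all tested compounds plus 3 SD, cutoff set per campaign, cut at about 5.5% in these data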;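 further: 100% = MG132 at 30 µM as the positive control and 0% = DMSO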
b-catenin transl = alters nuclear translocation of beta-catenin in HeLa cells; AID 1665; immunofluorescence imaging; 0.3% of 190,000 active; nuclear translocation activity, % at 5 µM;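 active means nuclear translocation activity above 50% at 5 µM, with a well cell count of 50 or more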;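 further: per-cell ratio of nuclear to cytoplasmic median beta-catenin stain intensity; plate controls were DMSO negative control for no effect and GSK-3 inhibitor IX positive control for full effect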
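Test system: human HeLa cell line; Doses: 5 µM primary, 0.02–20 µM confirmation; Incubation: 24 h compound exposure, 37°C; Detection: beta-catenin immunofluorescence imaging with DAPI; Read-out: beta-catenin nuclear/cytoplasmic ratio, % activation.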
MT stabilize HCS = microtubule stabilization, imaging screen. % tubulin-high responders, % at 10 µM. AID 2205. 0.83% of 200,000 active. HeLa tubulin immunostaining HCS, 24 h; share of cells brighter than vehicle mean+2SD;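 active means plate Z-score above 3 for both tubulin-high and condensed-nucleus cell shares, with cell loss under 80%, at 10 µM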;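 further: anti alpha tubulin signal scored within the nucleus-defined area of each cell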
TLR4 MyD88 comp = inhibitors of human TLR4-MyD88 binding; O00206+Q99836; HeLa CL3-4 TLR4/MyD88 BLA complementation, FRET ratio; inhibition, % at 8.4 µM; 0.18% of 200,000 active; AID 861; in the data active means inhibition above about 25%;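 further: 0% = vehicle and 100% = reference inhibitor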
Target sequence (O00206 whole entry, looked up): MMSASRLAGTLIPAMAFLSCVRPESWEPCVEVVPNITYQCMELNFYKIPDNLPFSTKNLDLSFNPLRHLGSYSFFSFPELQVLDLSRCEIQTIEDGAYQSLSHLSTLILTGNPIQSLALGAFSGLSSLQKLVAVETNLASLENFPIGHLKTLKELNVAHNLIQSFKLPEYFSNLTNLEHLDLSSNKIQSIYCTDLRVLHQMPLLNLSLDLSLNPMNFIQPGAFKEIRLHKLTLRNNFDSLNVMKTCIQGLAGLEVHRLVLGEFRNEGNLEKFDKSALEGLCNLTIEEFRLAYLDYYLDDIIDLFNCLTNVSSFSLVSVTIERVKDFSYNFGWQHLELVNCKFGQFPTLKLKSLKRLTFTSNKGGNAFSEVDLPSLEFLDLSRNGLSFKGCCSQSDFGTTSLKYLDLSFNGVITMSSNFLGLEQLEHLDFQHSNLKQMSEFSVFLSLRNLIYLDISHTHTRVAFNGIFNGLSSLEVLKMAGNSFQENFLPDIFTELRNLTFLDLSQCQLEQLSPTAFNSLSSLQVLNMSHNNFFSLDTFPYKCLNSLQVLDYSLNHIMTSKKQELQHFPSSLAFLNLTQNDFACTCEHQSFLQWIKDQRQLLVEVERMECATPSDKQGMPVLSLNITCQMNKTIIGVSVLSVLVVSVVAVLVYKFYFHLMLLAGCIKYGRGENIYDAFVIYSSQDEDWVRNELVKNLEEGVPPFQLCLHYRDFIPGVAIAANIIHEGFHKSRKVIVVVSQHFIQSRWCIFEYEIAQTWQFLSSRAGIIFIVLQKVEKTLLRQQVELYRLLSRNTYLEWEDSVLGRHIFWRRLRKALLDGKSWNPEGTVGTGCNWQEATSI
Target sequence (Q99836 whole entry, looked up): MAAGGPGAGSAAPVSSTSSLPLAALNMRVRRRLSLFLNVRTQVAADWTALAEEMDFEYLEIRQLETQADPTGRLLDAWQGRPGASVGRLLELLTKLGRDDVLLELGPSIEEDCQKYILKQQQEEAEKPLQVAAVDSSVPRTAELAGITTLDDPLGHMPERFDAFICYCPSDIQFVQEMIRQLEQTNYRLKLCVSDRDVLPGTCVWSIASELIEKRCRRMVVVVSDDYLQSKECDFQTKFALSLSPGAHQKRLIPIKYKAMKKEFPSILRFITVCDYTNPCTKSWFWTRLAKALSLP
TLR9-MyD88 block = blocks human TLR9 binding to MyD88; Q9NR96+Q99836; CHO BLA complementation TLR9-MyD88, CCF4 FRET ratio; inhibition, % at 4.98 µM; 0.21% of 340,000 active;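 active means inhibition above the mean over all tested compounds plus 3 SD, cut at about 21% in these data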;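 further: 0% = DMSO only wells and 100% = clavulanate BLA inhibitor control wells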
NOD2 RIPK2 conf = NOD2-RIPK2 interaction inhibition confirmed | shares compounds with NOD2-RIPK2 inh | CHO cells, NOD2-RIPK2 BLA complementation, CCF4 FRET | inhibition, % at 4.98 µM | 70% of 1,200 active;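 active means mean inhibition across replicates above a set limit taken from the earlier primary screen, cut at about 21% in these data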;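 further: 0% = DMSO-only wells and the high end = clavulanate BLA-blocked wells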
BLA counter = hits BLA reporter in NOD2-RIPK2 inhibitor counterscreen | shares compounds with NOD2-RIPK2 inh | inhibition, % at 4.98 µM | CHO BLA reporter, CCF4 FRET ratio | AID 624371 | 57% of 1,200 active;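 active means mean inhibition above the low-control mean inhibition plus three low-control SD, cut at about 11% in these data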;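 further: 0% = DMSO only wells and 100% = clavulanate high control wells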
An asterisk follows results filed as active; nt = no result given.

SMILES	NOD2-RIPK2 inh	Hsp70 act	b-catenin transl	MT stabilize HCS	TLR4 MyD88 comp	TLR9-MyD88 block	NOD2 RIPK2 conf	BLA counter
COc1ccc(C(=O)NNC(=O)CCn2nnc(-c3ccc(C)cc3)n2)cc1OC	3.4	-0.1	6.1	2.2	9.9	3.0	nt	nt
CC(C)Oc1ccc(CNC(=O)Cn2ccc3cc(S(=O)(=O)N4CCCC4)ccc32)cc1	26.6*	nt	nt	nt	nt	2.5	-3.8	-0.6
CN(C1CCCCC1)S(=O)(=O)c1cccc(C(=O)Nc2ccccn2)c1	-2.2	nt	nt	nt	nt	0.9	nt	nt
COc1ccccc1N1CCNC(C)C1=O (stereo unspecified)	3.7	nt	nt	nt	nt	-1.3	nt	nt
O=C(O)c1cccc2c1C(=O)c1ccccc1C2=O	-7.7	-0.3	-6.1	3.6	1.9	-13.9	nt	nt
COC(=O)c1[nH]c2c(c1C)C(=O)CC(c1ccc(OC)cc1)C2 (stereo unspecified)	-5.8	nt	nt	nt	nt	-4.0	nt	nt
CCOC(=O)c1csc(NC(=O)c2ccc3c(c2)OCCO3)n1	-3.4	nt	nt	nt	nt	-3.4	nt	nt
CCOc1ccc2c(c1)C(C)=CC(C)(C)N2S(=O)(=O)c1ccc(NC(C)=O)cc1	18.8	nt	nt	nt	nt	-6.1	nt	nt
CCCCCCCCCc1nc2sc3c(c2c(=O)n1NC(=O)c1ccc([N+](=O)[O-])cc1)CC(C)(C)OC3	32.2*	-0.3	0.0	2.3	-18.7	-4.2	-1.1	0.8
Cc1cccc(C)c1NC(=O)C(c1ccncc1)n1c(=O)c(-c2ccccc2)nc2ccccc21 (stereo unspecified)	-1.9	nt	nt	nt	nt	nt	nt	nt
Cc1ccc(C(=O)c2c(C)oc3c2C(=O)C(=O)c2ccccc2-3)cc1	24.0*	0.1	-0.9	5.7	-16.0	13.3	24.4*	3.2
N#Cc1c2ccc(OCC(=O)NCc3ccco3)cc2n2ccccc12	12.2	nt	nt	nt	nt	-0.8	nt	nt
O=C(CSc1ccccn1)Nc1nonc1[N+](=O)[O-]	31.4*	nt	nt	nt	nt	15.0	13.3	4.9
Cc1cccc2c(N=O)c(O)n(CCc3ccccc3)c12	25.9*	nt	nt	nt	nt	15.7	25.1*	13.8*
O=C(OCc1ccccc1)N1CCC2CC1c1cc(-c3cc4ccccc4o3)ccc12 (stereo unspecified)	-0.3	nt	nt	nt	nt	-3.1	nt	nt
O=C1C(O)=CC(=C(c2ccccc2)c2ccccc2)c2ccccc21	34.3*	nt	nt	nt	nt	8.9	1.1	-2.7
O=C(CN(c1cccc([N+](=O)[O-])c1)S(=O)(=O)c1ccccc1)NCc1cccnc1	-5.2	nt	nt	nt	nt	-3.2	nt	nt
Nc1ccc2cc3[nH]c4cc(N)ccc4c3nc2c1	39.3*	nt	nt	nt	nt	10.7	73.1*	66.2*
Cc1cccc2sc(NC(=O)Cn3c(C)csc3=O)nc12	10.7	nt	nt	nt	nt	-12.2	nt	nt
O=C(CNC(=O)c1ccccc1F)N/N=C\C=C\c1ccccc1	-1.6	nt	nt	nt	nt	-0.7	nt	nt
COc1ccc2c(c1)C(C)=CC(C)(C)N2S(=O)(=O)c1ccc(NC(C)=O)cc1	25.9*	nt	nt	nt	nt	-5.5	14.1	-4.0
CC(=O)Oc1c(-c2ccco2)oc2ccccc2c1=O	27.5*	0.8	-3.2	4.2	7.6	20.0	31.4*	30.2*
Cc1nn(-c2ccc(Cl)cn2)c2c1C(=O)CC(C)(C)C2Br (stereo unspecified)	0.0	nt	nt	nt	nt	-5.2	nt	nt
C=C1CC2(OC1=O)c1ccccc1CCc1ccccc12	83.8*	nt	nt	nt	nt	15.6	89.6*	25.2*
Cc1ccc2nc(/C(C#N)=C/c3ccc(O)c(O)c3)[nH]c2c1	1.5	nt	nt	nt	nt	6.4	nt	nt
SMILES	NOD2-RIPK2 inh	Hsp70 act	b-catenin transl	MT stabilize HCS	TLR4 MyD88 comp	TLR9-MyD88 block	NOD2 RIPK2 conf	BLA counter
O=C(COC(=O)/C=C/c1ccc(C(F)(F)F)cc1)NC1CCS(=O)(=O)C1 (stereo unspecified)	-0.3	nt	nt	nt	nt	-7.0	nt	nt
CCCOC(=O)C1=C(C)NC2=C(C(=O)CCC2)C1c1cccs1 (stereo unspecified)	-4.2	-0.3	-3.0	5.6	3.1	5.2	nt	nt
COc1ccc(-c2ccc(CN3C(C)C(=O)N(Cc4cn(CCC5OCCO5)nn4)CCS3(=O)=O)cc2)cc1OC (stereo unspecified)	-7.5	nt	nt	nt	nt	3.4	nt	nt
Oc1ccc(Nc2nc(-c3ccc4ccccc4c3)cs2)cc1	0.5	1.2	nt	3.0	2.6	12.4	nt	nt
O=C1Nc2ccccc2C1(O)Cc1ccccn1 (stereo unspecified)	23.6*	nt	-0.2	nt	nt	4.2	-0.1	-2.7
O=C1C[C@H]2[C@H](CO)[C@@H](OC(=O)c3ccc(-c4ccccc4)cc3)C[C@H]2O1	-11.6	nt	-0.4	nt	nt	nt	nt	nt
CC(C)(C)c1nn(-c2ccccc2)c2[nH]c(=O)c(CNc3ccc4c(c3)OCCO4)cc12	1.5	-0.6	nt	0.9	4.8	-1.4	nt	nt
Cc1[nH]n(-c2ccccc2)c(=O)c1C=Nc1cccc2cccnc12	31.5*	-0.1	0.1	4.9	12.0	19.3	34.5*	31.5*
Cc1ccc(/C=C2\Oc3c(ccc(O)c3CN3CCN(C)CC3)C2=O)cc1	28.6*	-0.3	0.7	3.2	12.0	11.7	20.6	24.9*
C/C=C/COC(=O)c1[nH]c2c(c1C)C(=O)CC(c1ccc(N(C)C)cc1)C2 (stereo unspecified)	-9.9	-0.3	1.0	2.8	0.5	5.9	nt	nt
COc1ccc(C(=O)N/N=C/c2sc3ccccc3c2O)cc1	21.8*	-0.2	-0.9	3.7	-0.8	9.6	10.0	10.2
CN(C)c1ccc(/C=C/C(=O)c2ccc3c(c2)OCO3)cc1	54.9*	nt	nt	nt	nt	18.9	48.1*	54.6*
COc1ccc(C2C(C(=O)NCCCN3CCOCC3)c3ccccc3C(=O)N2c2ccc(OC)cc2)cc1 (stereo unspecified)	23.6*	-0.2	-0.6	2.3	-12.1	1.2	3.7	-2.9
CN(C)c1ccc(P(=O)(OCc2ccccc2)C(O)c2ccccc2)cc1 (stereo unspecified)	-1.6	nt	-0.8	nt	nt	4.5	nt	nt
Cc1ccc(S(=O)(=O)SCCCSS(=O)(=O)c2ccc(C)cc2)cc1	36.1*	nt	nt	nt	nt	1.5	42.5*	2.5
CNc1c2cccc(C)c2nc2c(C(=O)NCCN(C)C)cccc12	40.8*	nt	nt	nt	nt	6.7	58.0*	28.6*
O=C(Nc1ccc2ccccc2c1)C(c1ccc(C(F)(F)F)cc1)n1c(=O)c(-c2cc3ccccc3[nH]2)nc2ccccc21 (stereo unspecified)	46.4*	nt	nt	nt	nt	nt	39.8*	64.7*
CCN(C(=O)c1cccnc1SC)C12CC3CC(CC(C3)C1)C2	1.8	nt	nt	nt	nt	-6.1	nt	nt
O=[N+]([O-])c1ccccc1-c1ccc(C(=S)N2CCCC2)o1	-6.3	0.3	-0.6	4.1	-3.6	-5.5	nt	nt
Cn1cccc1-c1nc2ccccc2[nH]1	14.6	nt	-1.4	nt	nt	-3.8	nt	nt
Cc1ccc(-n2[nH]c(C)c(/C=N/c3ccccn3)c2=O)cc1	-3.5	-0.2	2.5	2.1	-16.8	2.7	nt	nt
COc1ccc(CN2CCn3ncc(C(=O)Nc4ccccc4)c3C2=O)cc1	22.4*	-0.1	3.5	2.8	-4.4	-1.4	-6.5	-3.4
